In BindingDB's records for doi:10.1016/s0960-894x(03)00042-8 (Merck Frosst Centre For Therapeutic Research, 2003):

Molecular target: Prostaglandin E2 receptor EP4 subtype (Homo sapiens, UniProt P35408)
Assay: Binding affinity towards EP4 receptor expressed in HEK293 ebna cells recombinantly expressing the corresponding human prostanoid cDNAs
How it was run: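 Competition binding used membrane preparations, not intact cells, from HEK293ebna cells expressing each recombinant human prostanoid receptor cDNA.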

Sequence of Prostaglandin E2 receptor EP4 subtype (P35408 whole entry): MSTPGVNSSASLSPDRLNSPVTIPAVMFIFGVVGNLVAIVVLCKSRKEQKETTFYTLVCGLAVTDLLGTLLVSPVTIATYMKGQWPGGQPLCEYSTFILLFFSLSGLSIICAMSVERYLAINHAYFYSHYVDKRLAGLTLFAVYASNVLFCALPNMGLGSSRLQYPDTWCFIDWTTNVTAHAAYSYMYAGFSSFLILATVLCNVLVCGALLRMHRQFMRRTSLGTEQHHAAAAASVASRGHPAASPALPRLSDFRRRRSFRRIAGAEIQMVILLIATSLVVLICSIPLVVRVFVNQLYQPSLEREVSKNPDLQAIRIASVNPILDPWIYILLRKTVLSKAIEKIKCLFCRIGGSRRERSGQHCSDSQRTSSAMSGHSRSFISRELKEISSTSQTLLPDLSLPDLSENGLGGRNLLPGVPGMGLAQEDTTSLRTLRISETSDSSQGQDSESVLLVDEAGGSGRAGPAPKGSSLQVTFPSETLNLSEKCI

Molecule `O=C1CC[C@H](/C=C/[C@H](O)Cc2ccccc2)N1CCCCCCc1nnn[nH]1` has a Ki of 2.5 nM.
